The source of these data is ChEMBL document CHEMBL4368933, “Structure-activity relationship of leucyladenylate sulfamate analogues as leucyl-tRNA synthetase (LRS)-targeting inhibitors of Mammalian target of rapamycin complex 1 (mTORC1)” (Bioorg Med Chem, 2019).

One assay concerns HEK293. Nature of the assay: Effect on leucine-induced AKT levels in human HEK293 cells at 200 uM preincubated for 50 mins followed by leucine-stimulation and measured after 10 mins by Western blot analysis. The assay is classed as functional, cell-based.
Assay [1] addresses Leucine--tRNA ligase, cytoplasmic (Homo sapiens) (UniProt Q9P2J5). Nature of the assay: Inhibition of Leucyl-tRNA synthetase-mediated mTORC1 signaling activation in human HEK293 cells assessed as reduction in leucine-induced S6K phosphorylation at 200 uM preincubated for 50 mins followed by leucine-stimulation and measured after 10 mins by Western blot analysis. The assay is classed as cell-based. In short, it runs like this: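 HEK293 cells pretreated with test agent at a fixed 200 µM, alongside rapamycin (100 nM) and leucinol (800 µM) as references. mTORC1 then activated by adding leucine for 10 min. S6K phosphorylation read by Western blot.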

Another assay concerns the target mTORC2 (Homo sapiens) (UniProt P42345+Q6R327+Q9BVC4+Q9BPZ7). Briefly: Inhibition of mTORC2 signaling in human HEK293 cells assessed as reduction in leucine-induced AKT phosphorylation at 200 uM preincubated for 50 mins followed by leucine-stimulation and measured after 10 mins by Western blot analysis. Type of assay: cell-based.
In assay [2] the target is Leucine--tRNA ligase, cytoplasmic (Homo sapiens) (UniProt Q9P2J5). Nature of the assay: Inhibition of Leucyl-tRNA synthetase-mediated mTORC1 signaling activation in human HEK293 cells assessed as reduction in leucine-induced S6K phosphorylation preincubated for 50 mins followed by leucine-stimulation and measured after 10 mins by Western blot analysis. Type of assay: cell-based. In short, it runs like this: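 HEK293 cells pretreated at 20, 50, 100 and 200 µM. Leucine then added for 10 min to activate mTORC1. Dose dependence of leucine-induced S6K phosphorylation assessed by Western blot.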
Leucine--tRNA ligase, cytoplasmic (Homo sapiens), sequence (Q9P2J5 whole entry, looked up): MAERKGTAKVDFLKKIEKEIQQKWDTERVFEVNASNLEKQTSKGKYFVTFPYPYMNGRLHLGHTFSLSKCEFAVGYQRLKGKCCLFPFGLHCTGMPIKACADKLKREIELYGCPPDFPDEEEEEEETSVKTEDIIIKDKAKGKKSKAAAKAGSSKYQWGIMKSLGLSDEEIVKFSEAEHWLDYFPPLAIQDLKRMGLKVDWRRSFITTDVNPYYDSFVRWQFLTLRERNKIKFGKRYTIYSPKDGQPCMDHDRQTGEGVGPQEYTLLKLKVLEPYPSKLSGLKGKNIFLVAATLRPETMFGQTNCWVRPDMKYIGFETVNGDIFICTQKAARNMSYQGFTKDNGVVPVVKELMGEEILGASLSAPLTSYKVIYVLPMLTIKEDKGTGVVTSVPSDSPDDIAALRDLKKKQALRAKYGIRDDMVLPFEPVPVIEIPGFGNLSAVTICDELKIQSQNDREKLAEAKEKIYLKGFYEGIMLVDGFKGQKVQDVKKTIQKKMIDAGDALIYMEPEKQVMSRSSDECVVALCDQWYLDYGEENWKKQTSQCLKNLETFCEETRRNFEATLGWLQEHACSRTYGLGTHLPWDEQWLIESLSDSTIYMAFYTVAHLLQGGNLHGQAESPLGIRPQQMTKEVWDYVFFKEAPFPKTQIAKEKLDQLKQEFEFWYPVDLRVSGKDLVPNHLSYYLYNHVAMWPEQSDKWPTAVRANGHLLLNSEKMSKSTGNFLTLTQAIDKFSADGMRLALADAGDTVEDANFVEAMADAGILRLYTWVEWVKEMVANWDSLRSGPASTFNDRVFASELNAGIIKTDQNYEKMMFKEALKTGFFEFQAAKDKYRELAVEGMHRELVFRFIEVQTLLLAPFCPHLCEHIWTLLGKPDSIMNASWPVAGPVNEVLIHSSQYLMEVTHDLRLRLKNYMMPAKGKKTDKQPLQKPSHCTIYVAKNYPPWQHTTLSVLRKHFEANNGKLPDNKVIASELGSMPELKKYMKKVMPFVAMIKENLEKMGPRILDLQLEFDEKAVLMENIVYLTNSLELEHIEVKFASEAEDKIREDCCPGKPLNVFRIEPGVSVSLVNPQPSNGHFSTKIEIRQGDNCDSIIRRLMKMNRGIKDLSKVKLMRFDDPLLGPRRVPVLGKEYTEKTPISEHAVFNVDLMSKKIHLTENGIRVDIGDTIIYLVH

For the next assay, the system named is SK-HEP1. Nature of the assay: Antiproliferative activity against human SKHEP1 cells after 72 hrs by SRB assay. The assay is classed as functional, cell-based. The following applies: SK-HEP1, 72 h. In short, it runs like this: (§1)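 Colorimetric growth assay with IC50 values derived; etoposide as positive control. Cell lines: A549 (lung cancer), HCT116 (colon cancer), MDA-MB-231 (breast cancer), SK-Hep-1 (liver cancer), SNU638 (stomach cancer), MRC5 (normal lung […]).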

For the next assay, the system named is MRC5. Briefly: Antiproliferative activity against human MRC5 cells after 72 hrs by SRB assay. Type of assay: cell-based. The settings on record: MRC5, 72 h. In short, it runs like this:
as §1

The next assay deals with A549. Briefly: Antiproliferative activity against human A549 cells after 72 hrs by SRB assay. The following applies: A549, 72 h. The assay is classed as functional, cell-based. In short, it runs like this:
as §1

A further assay concerns HCT-116. Briefly: Antiproliferative activity against human HCT116 cells after 72 hrs by SRB assay. The following applies: HCT-116, 72 h. Type of assay: functional, cell-based. In short, it runs like this: as §1
The subject of the next assay is SNU-638. Briefly: Antiproliferative activity against human SNU638 cells after 72 hrs by SRB assay. Type of assay: functional, cell-based. The following applies: SNU-638, 72 h. In short, it runs like this:
as §1

The next assay has as its system MDA-MB-231. Briefly: Antiproliferative activity against human MDA-MB-231 cells after 72 hrs by SRB assay. Type of assay: functional, cell-based. The settings on record: MDA-MB-231, 72 h. In short, it runs like this:
as §1

Calls of active or inactive are those of the source. The rule behind the calls is not given here. A value given as a limit tells only on which side of the number the result lay.

Consider `CC(C)C[C@H](O)C(=O)NS(=O)(=O)OC[C@H]1O[C@@H](n2cnc3c(N)ncnc32)[C@H](O)[C@@H]1O`, for which the outcome with HEK293 was inactive. The inhibition entry in assay [1] is “Active”. Further, on mTORC2 (Homo sapiens), the inhibition result is “inactive”. The inhibition result in assay [2] is “Dose-dependent effect”. Also, the half-maximal inhibitory concentration (IC50) is 1.76 µM in the assay on SK-HEP1; 16.6 µM in the assay with MRC5; 1 µM with A549; 3.47 µM with HCT-116; 4.5 µM in the assay with SNU-638; 2.61 µM in the assay on MDA-MB-231.

`CNc1ncnc2c1ncn2[C@@H]1O[C@H](COS(=O)(=O)NC(=O)[C@H](O)[C@@H](O)C(C)C)[C@@H](O)[C@H]1O`: the outcome in the assay with HEK293 was inactive. In addition, the inhibition entry (in assay [1]; on mTORC2 (Homo sapiens)) was “inactive” throughout.

Take `CC(C)[C@@H](O)[C@H](O)C(=O)NS(=O)(=O)OC[C@H]1O[C@@H](n2cnc3c(N)nc(I)nc32)[C@H](O)[C@@H]1O`: the result in the assay on HEK293 was inactive. Besides, the inhibition entry in [1] is “Active”. For the same compound, the inhibition entry at mTORC2 (Homo sapiens) is “inactive”.

Regarding `CC(C)C[C@H](O)C(=O)NS(=O)(=O)OC[C@H]1O[C@@H](n2cnc3c(=O)[nH]cnc32)[C@H](O)[C@@H]1O`, the inhibition entry in assay [1] was “Active”. Also, the IC50 with SK-HEP1, with MRC5, in the assay on A549, in the assay on HCT-116, with SNU-638 and in the assay with MDA-MB-231 was more than 20 µM throughout.

Regarding `CC(C)[C@@H](O)[C@H](O)C(=O)NS(=O)(=O)OC[C@H]1O[C@@H](n2cnc3c(N)ncnc32)C[C@@H]1O`, the outcome in the assay on HEK293 was inactive. The inhibition result in [1] was “Active”. On mTORC2 (Homo sapiens), the inhibition result was “inactive”. For the same compound, in assay [2], the inhibition result is “Dose-dependent effect”. Also, the IC50 in the assay with SK-HEP1 is 5.74 µM; in the assay with MRC5, more than 20 µM; with A549, 5.04 µM; in the assay with HCT-116, 6.52 µM; in the assay with SNU-638, 4.72 µM; with MDA-MB-231, 6.27 µM.

On to `CC(C)[C@H](O)[C@@H](O)C(=O)NS(=O)(=O)OC[C@H]1O[C@@H](n2cnc3c(N)ncnc32)[C@H](O)[C@@H]1O`, for which the outcome in the assay with HEK293 was inactive. Besides, the inhibition result (in assay [1]; on mTORC2 (Homo sapiens)) was “inactive” each time.

For `Nc1ncnc2c1ncn2[C@@H]1O[C@H](COS(=O)(=O)NC(=O)[C@@H](O)[C@H](O)C2CC2)[C@@H](O)[C@@H]1O`, in assay [1], the inhibition entry was “Active”. The half-inhibitory concentration (IC50) in the assay with SK-HEP1 is 7.26 µM; with MRC5, more than 20 µM; in the assay with A549, 6.93 µM; in the assay with HCT-116 it was 9.14 µM; in the assay on SNU-638, 5.7 µM; with MDA-MB-231, 17.8 µM.

Take `CC(C)[C@@H](O)[C@H](O)C(=O)NS(=O)(=O)OC[C@@H]1C[C@@H](O)[C@H](n2cnc3c(N)ncnc32)O1`: the result in the assay on HEK293 was inactive. In addition, the inhibition result (in [1]; on mTORC2 (Homo sapiens)) was “inactive” in each case.

With `CC(C)[C@@H](O)[C@H](O)C(=O)NS(=O)(=O)OC[C@H]1O[C@@H](n2cnc3c(N)ncnc32)[C@H](O)[C@@H]1O`, in the assay with HEK293, the result was inactive. Besides, the inhibition result in [1] is “Active”. Also, the inhibition result at mTORC2 (Homo sapiens) is “inactive”.

Take `Nc1nc(I)nc2c1ncn2[C@@H]1O[C@H](COS(=O)(=O)NC(=O)[C@@H](O)[C@H](O)C2CC2)[C@@H](O)[C@H]1O`: the inhibition result in assay [1] was “Active”. For the same compound, the IC50 in the assay on SK-HEP1 was 5.86 µM; with MRC5, more than 20 µM; in the assay with A549, 4.84 µM; in the assay on HCT-116 it was 7.27 µM; in the assay on SNU-638, 4.77 µM; in the assay on MDA-MB-231, 16.7 µM.

Turning to `CC(C)C[C@H](Cl)C(=O)NS(=O)(=O)OC[C@H]1O[C@@H](n2cnc3c(N)nc(Cl)nc32)[C@H](O)[C@@H]1O`, the inhibition entry in [1] was “Active”. Moreover, the half-maximal inhibitory concentration (IC50) is 5.87 µM in the assay with SK-HEP1; more than 20 µM in the assay with MRC5; 6.27 µM in the assay on A549; 7.51 µM with HCT-116; 5.5 µM in the assay with SNU-638; 7.75 µM in the assay with MDA-MB-231.
